Measurements collected from several papers.
Lines come from different studies, so protocols differ.
TYK2: Non-receptor tyrosine-protein kinase TYK2 (TYK2, Homo sapiens, UniProt P29597)
TYK2 JH2: Non-receptor tyrosine-protein kinase TYK2, JH2 (TYK2, Homo sapiens, UniProt P29597)
TYK2 JH1: Non-receptor tyrosine-protein kinase TYK2, JH1 (TYK2, Homo sapiens, UniProt P29597)

With `O=C1Nc2ccc(Cl)cc2C1=Cc1cc(Cl)c(O)c(Cl)c1` the remaining signal was 26.9% (TYK2; cell-free assay; 0.5 µM).
With `N[C@@H]1CCN(c2nccc(-c3cnn4ncccc34)n2)C1` the remaining binding was 100% (TYK2; binding; 1 µM).
`CCN(CC)CCNC(=O)c1c(C)[nH]c(/C=C2\C(=O)Nc3ccc(F)cc32)c1C` has a remaining signal of 52.6% (TYK2; cell-free assay; 0.5 µM).
`Cn1nc(C(=O)NCc2ccc(C(=O)O)cc2)cc1-c1ccc2[nH]ccc2c1` gave a remaining binding of 94% (TYK2 JH2; cell-free assay, competition with immobilised ligand; 0.1 µM).
`CC(C)(O)[C@H]1CC[C@H](Nc2ccc3ncc(-c4cccc(C(F)(F)F)c4)n3n2)CC1` gave a remaining activity of 73.7% (TYK2; enzyme activity, inhibitor; 1 µM).
The remaining binding of `CS(=O)(=O)NCC[C@H](NC(=O)c1cncc2c1cnn2-c1ccc(F)cc1)c1ccnc(S(C)(=O)=O)c1` is reported as 100% (TYK2 JH1; cell-free assay, competition with immobilised ligand; 1 µM).
`Cc1ccc(NC(=O)c2ccc(C)c(C(F)(F)F)c2)cc1C#Cc1nn(C2CCC(O)CC2)c2ncnc(N)c12` (stereo not shown) gave a remaining signal of 36% (TYK2; cell-free assay; 10 µM).
`CN(CCCC(F)(F)F)c1nccc(-c2cnn3ncccc23)n1` gave a remaining binding of 100% (TYK2; binding; 1 µM).
`CS(=O)(=O)Nc1cccc(-c2csc(NC(=O)CSc3nc4nccnc4c(=O)n3CCc3ccccc3)n2)c1` has an inhibition of -1% (TYK2; enzyme activity, inhibitor; 10 µM).
`CC(=O)N1CCC(c2ccc(C(=O)NC3=NCCN3)cc2C(F)(F)F)CC1` gave a remaining binding of 100% (TYK2 JH1; cell-free assay, competition with immobilised ligand; 1 µM).
`O=C(Nc1cnn(-c2csc(C(=O)NC3COC3)c2)c1)Nc1c(F)cccc1Cl` has a remaining activity of 89.3% (TYK2; enzyme activity, inhibitor; 5 µM).
`Nc1ncnc2occ(-c3ccc(NC(=O)Nc4cc(C(F)(F)F)ccc4F)cc3)c12` gave a remaining signal of 100% (TYK2 JH2; cell-free assay, inhibitor; 20 µM).
The remaining activity of `CC(C)(C)c1nc2c(s1)c1nc(N)ncc1c1ccc(NS(=O)(=O)c3c(F)cccc3F)c(F)c12` is reported as 92% (TYK2; enzyme activity, inhibitor, radiometric; 1 µM).
The remaining binding of `Cc1c(C(=O)O)cc(-c2ccc(C3CCNCC3)cc2)c2ccc(-c3ccc(C(F)(F)F)cc3)cc12` is reported as 100% (TYK2 JH1; binding, competition with immobilised ligand; 1 µM).
`C[C@H]1CCN(c2nccc(-c3cnn4ncccc34)n2)C1` has a remaining binding of 51% (TYK2; binding; 1 µM).
`O=C(NCc1ncc(C(F)(F)F)cc1Cl)c1ccc2c(c1)C1(CCS(=O)(=O)CC1)[C@H](C1CC1)N2S(=O)(=O)c1ccc(F)cc1` has a remaining binding of 79% (TYK2 JH2; cell-free assay, competition with immobilised ligand; 1 µM).
With `COc1cc2ncnc(Nc3ccc(Oc4ccccc4)cc3C)c2cc1OC` the inhibition was 7% (TYK2; enzyme activity, inhibitor; 1 µM).
The remaining binding of `CN(C)C(=O)Cn1cc(-c2nc(C3(c4ccc(-c5cnc(N)nc5)cc4)CC3)no2)cn1` is reported as 90% (TYK2 JH2; cell-free assay, competition with immobilised ligand; 1 µM).
`CN(c1nccc(-c2cnn3ncccc23)n1)C1CC1` gave a remaining binding of 100% (TYK2; binding; 1 µM).
